Compounds with a hit are over-represented: about 2.8% of the library has one in this group of screens.
PAFAH1B2 FP inh – PAFAH1B2 enzyme inhibitors, primary screen, biochemical, fluorescence polarization, human; Platelet-activating factor acetylhydrolase IB subunit alpha2 (Homo sapiens), P68402; recombinant PAFAH1B2, FP-rhodamine activity probe; inhibition, % at 3.39 µM; hit rate 1.2% among 340,000; AID 492953, 2010;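 active = inhibition above the mean of all tested compounds plus 3 SD, cut at about 24% in these data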;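 also: 0% = enzyme with DMSO and 100% = wells lacking PAFAH1B2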
pPAFAH inh – pPAFAH enzyme inhibitors, primary screen, biochemical, fluorescence polarization, human. Platelet-activating factor acetylhydrolase (Homo sapiens), Q13093. recombinant pPAFAH, FP-rhodamine probe fluorescence polarization. inhibition, % at 3.39 µM. hit rate 1.5% among 330,000;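 active = inhibition above the mean inhibition across the screen plus 3 SD, cut at about 25% in these data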;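 also: inhibitors block binding of the rhodamine activity-based probe so polarization drops; 0% = enzyme with DMSO and 100% = wells lacking pPAFAH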
HTRA1 inh – HTRA1 serine protease inhibitors, primary screen, biochemical, fluorescence polarization, HTS. recombinant HTRA1, FP-rhodamine activity-based probe. inhibition, % at 5.96 µM. hit rate 0.5% among 340,000; in the data active = inhibition above about 36%;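 also: 0% = enzyme with DMSO and 100% = wells lacking enzyme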
Target sequence (Q92743 whole entry, looked up): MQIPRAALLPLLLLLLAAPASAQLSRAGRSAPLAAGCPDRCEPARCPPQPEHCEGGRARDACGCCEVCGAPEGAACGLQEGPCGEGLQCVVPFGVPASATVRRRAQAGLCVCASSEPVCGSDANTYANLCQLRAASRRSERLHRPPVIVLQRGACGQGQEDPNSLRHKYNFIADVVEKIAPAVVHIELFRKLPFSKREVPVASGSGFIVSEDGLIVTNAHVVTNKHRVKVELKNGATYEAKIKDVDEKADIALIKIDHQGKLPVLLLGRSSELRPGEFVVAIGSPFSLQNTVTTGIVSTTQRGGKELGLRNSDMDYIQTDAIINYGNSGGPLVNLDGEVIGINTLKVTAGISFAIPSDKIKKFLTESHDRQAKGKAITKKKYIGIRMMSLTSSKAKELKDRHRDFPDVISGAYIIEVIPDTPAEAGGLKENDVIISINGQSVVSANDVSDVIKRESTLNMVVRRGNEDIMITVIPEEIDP
PAFAH2 FP inh – PAFAH2 enzyme inhibitors, primary screen, biochemical, fluorescence polarization, human; Platelet-activating factor acetylhydrolase 2, cytoplasmic (Homo sapiens), Q99487; recombinant PAFAH2, FP-rhodamine activity probe; inhibition, % at 3.39 µM; hit rate 0.99% among 340,000; AID 492956, 2010;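 active = inhibition above the mean over all tested compounds plus 3 SD, cut at about 30% in these data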;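 also: inhibitors block probe labeling of enzyme so polarization drops; 0% = enzyme with DMSO and 100% = wells lacking PAFAH2 protein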
PAFAH1B3 inh – PAFAH1B3 enzyme inhibitors, primary screen, biochemical, fluorescence polarization, human | Platelet-activating factor acetylhydrolase IB subunit alpha1 (Homo sapiens), Q15102 | recombinant PAFAH1B3, FP-rhodamine probe | inhibition, % at 3.39 µM | hit rate 0.28% among 340,000;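 active = inhibition above the screen-wide average of all tested compounds plus 3 SD, cut at about 25% in these data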;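 also: 0% = enzyme with DMSO only and 100% = wells lacking PAFAH1B3 protein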
mABHD4 FP – ABHD4 inhibitors, primary screen, biochemical, fluorescence polarization, mouse; (Lyso)-N-acylphosphatidylethanolamine lipase (Mus musculus), Q8VD66; purified mABHD4, FP-Rh probe fluorescence polarization; inhibition, % at 8.92 µM; hit rate 0.54% among 370,000; AID 720543, 2013;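 active = inhibition exceeding the mean over every tested compound plus 3 SD, cut at about 30% in these data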;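 also: 0% = plate median of compound wells and 100% = S159A mutant with DMSO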
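Test system: mouse ABHD4 enzyme, wild type. Reagent: FP-Rh fluorescent activity-based probe, added after compound pre-incubation. Timing: pre-incubation 45 min, probe exposure 60 min, at 25 °C. Technique: FP readout, ex 525 nm / em 598 nm. Benchmarks: high control S159A mutant with DMSO, low control median of compound wells.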
Starred values were filed as active, the others as inactive; . = no result given; + = active, no number.

SMILES	PAFAH1B2 FP inh	pPAFAH inh	HTRA1 inh	PAFAH2 FP inh	PAFAH1B3 inh	mABHD4 FP
O=C(NNC(=O)C12CC3CC(CC(C3)C1)C2)c1ccccc1O	36*	5	19	63*	14	0
C[C@H]1CN([C@@H](C)CO)C(=O)c2cccc(NC(=O)Nc3ccc(C(F)(F)F)cc3)c2O[C@@H]1CN(C)C(=O)Nc1ccc(F)cc1	52*	3	-46	-24	-13	-31
CC(Oc1ccc(Cl)cc1)C(=O)NNC(=S)NC(=O)c1ccco1 (stereo not drawn)	26*	0	7	6	3	4
CC1CCN(S(=O)(=O)c2ccc(NC(=O)C3CC3)cc2)CC1	25*	5	-12	-5	0	-4
O=S(=O)(O)c1cc(O)ccc1O	1	3	2	-4	6	2
O=S(=O)(c1ccccc1)c1cnn(-c2ccccc2)c1-c1ccc(F)cc1	28*	-3	-16	2	6	0
O=S(=O)(c1ccc(S(=O)(=O)n2cnc3ccccc32)cc1)N1CCCCCC1	11	3	-1	0	2	5
COc1ccc(/C=C/C(=O)Nc2ccc(N3CCOCC3)cc2)cc1	-2	2	-1	4	6	7
COc1cc(/C=C2\SC(=S)N(NC(=O)c3ccccc3O)C2=O)ccc1O	-94	-60	-183	-174	-150	-159
CCOC(=O)c1c(CN2CCCCC2)n(C)c2cc(Br)c(O)c(CN(C)C)c12	3	-3	-4	0	6	.
O=C(COC(=O)Cc1cccs1)Nc1ccc(OC(F)(F)F)cc1	3	18	0	6	-7	108*
Cc1cccnc1NC(=O)c1cccc(S(=O)(=O)N2CCCc3ccccc32)c1	29*	0	-14	1	2	0
CN(C)c1cccc(/C=C2\CC3(OC(=O)C4CCCC4)CCCN2C3)c1 (stereo not drawn)	.	.	.	.	.	8
COc1cc(/C=C/C(=O)OCC(=O)N(C)Cc2ccccc2)cc(OC)c1OC	3	2	-2	9	5	7
CC(C)CC1=C/C(=C/c2ccc(-c3ccccc3)o2)C(=O)O1	0	29*	-20	27	2	19
O=C(CCSCc1cccc(Cl)c1)NCCc1ccc(Cl)cc1	28*	4	-25	1	0	-12
O=C(CSCC(=O)Nc1ccccc1)N/N=C/c1c(O)ccc2ccccc12	5	11	34	8	16	8
CC(C)c1ccc(NS(=O)(=O)c2ccc(N3C(=O)CCC3=O)cc2)cc1	9	29*	-1	5	-2	-1
CN1CCC(N[C@@H](Cc2ccccc2)C(=O)NCCCc2ccccc2)(C(=O)NCCc2c[nH]c3ccccc23)CC1	.	.	.	.	.	8
COC(=O)[C@H](C(C)C)N(CCCc1cn(Cc2ccc(C)cc2)nn1)S(=O)(=O)c1ccccc1Br	.	.	.	.	.	-8
O=C(COC(=O)CSc1ccc([N+](=O)[O-])cc1)NCCCc1ccccc1	30*	20	-6	0	2	-4
CCOC(=O)[C@@]12CN(C(=O)OC(C)(C)C)CC=C1N(Cc1ccc(OC)cc1)C(=O)[C@H]2CC(=O)NCc1ccccc1	.	.	.	.	.	9
O=C1C=C[C@H]2CC[C@@H](O)[C@@H]1[C@@H]2Sc1ccccc1	.	.	.	.	.	6
O=C(NC1CCCCN(Cc2ccc(Cl)cc2)C1=O)c1ccc(F)cc1 (stereo not drawn)	.	.	.	.	.	4
CCN1C(=O)/C(=C/C=C2\N(CC)c3cc(S(=O)(=O)N(C)C)ccc3N2c2ccccc2)SC1=S	151*	-57	-64	-59	+	-111
SMILES	PAFAH1B2 FP inh	pPAFAH inh	HTRA1 inh	PAFAH2 FP inh	PAFAH1B3 inh	mABHD4 FP
CC1CCN(S(=O)(=O)c2ccc(NC(=O)[C@@H]3CCCC[C@@H]3C(=O)O)cc2)CC1	48*	1	9	4	1	4
O=C1[C@H]2[C@H](C=CC[C@H]2C(=O)N2CCOCC2)CCN1Cc1ccc(Cl)c(Cl)c1	.	3	.	.	.	-1
CCOC(=O)N1CCN(C(=O)C[C@H]2C[C@@]3(C(=O)OC)C(=C[C@H](C(C)(C)C)O[C@@H]3C)N(CCc3ccc(OC)c(OC)c3)C2=O)CC1	.	.	.	.	.	-2
CCCCNc1c(-c2ccc(SC(C)CC)cc2)nc2cnccn12 (stereo not drawn)	13	34*	11	18	27*	.
C#CCNC(=O)C[C@@H]1C(=O)N(CC=C)C2=CCCCC[C@]21C(=O)OC	.	.	.	.	.	7
CC(C)=C1CCC(C)CC1=NNC(N)=S (stereo not drawn)	27*	.	-5	5	7	-3
C=CCN(c1ccccc1)S(=O)(=O)c1cccc(C(=O)Nc2nnc(SCC)s2)c1	11	34*	-3	4	0	-14
Oc1ccc2ccccc2c1CNc1ccccc1	5	.	-2	-5	-1	1
Cc1c[nH]c2cccc(-c3ccccc3)c12	.	.	.	.	.	1
O=[N+]([O-])c1cc(-c2ccc(/C=N\n3cnnc3)o2)cc([N+](=O)[O-])c1	1	27*	30	3	5	23
Cc1ccc(C(=O)OCC(=O)c2ccc(CC(=O)N3CCOCC3)s2)cc1C	2	27*	1	11	3	-4
Cc1cc(NC(=O)CSc2nc3ccccc3c(=O)n2C2CCCC2)no1	0	30*	-46	-2	2	0
CC(Oc1ccccc1)C(=O)Nc1nnc(S(=O)(=O)Nc2ccccc2)s1 (stereo not drawn)	10	29*	-2	5	7	-6
O=C(c1ccco1)N1CCN(c2ccc(Cl)c(Cl)c2)CC1	4	8	-4	2	1	0
O=C(CCN1CCN(S(=O)(=O)c2ccc(Cl)cc2)CC1)Nc1ccc(F)cc1	25*	-1	-5	-5	9	1
O=C(C1CCN(S(=O)(=O)c2ccc3[nH]c(=O)oc3c2)CC1)N1CCCN(Cc2ccccc2)CC1	.	.	.	.	.	6
CCCCC/C=C\C/C=C\C/C=C\C/C=C\CCCC(=O)O	.	47*	.	.	.	.
O=C(COC(=O)Cc1ccccc1F)Nc1ccccc1[N+](=O)[O-]	8	7	1	8	14	0
COc1cc(OC)cc(C(C)c2ccc(C)cc2)c1 (stereo not drawn)	.	.	.	.	.	-3
COc1ccccc1C1NC(=O)NC(C)=C1C(=O)OC1CCCCC1 (stereo not drawn)	7	-2	8	7	0	1
CC(C)c1cc(C(=O)N2CCCC(Nc3ccc(F)cc3)C2)n[nH]1 (stereo not drawn)	24*	3	3	5	2	13
Cc1nc(CS(=O)(=O)c2ccc(Cl)cc2)sc1C(=O)O	25*	-4	2	21	7	-4
Oc1c(CN2CCc3ccccc3C2)cc(Cl)c2cccnc12	10	16	69*	9	12	.

From PubChem BioAssay
